The values below come from ChEMBL document CHEMBL1129264, “Mercaptoacyl dipeptides as orally active dual inhibitors of angiotensin-converting enzyme and neutral endopeptidase” (1996).

The subject of experiment [1] is Rattus norvegicus. The experiment is described as follows: Plasma ANF Concentration in the Conscious Rat at a dose of 14.3(po)mg/kg at 2 h. Type of experiment: functional. In outline: (§1)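 Male Sprague-Dawley rats (275-390 g), catheterized in femoral artery and vein under ketamine (150 mg/kg)/acepromazine, tethered and recovered 24 h, studied conscious. Continuous iv rat ANF(99-126) infusion at 450 ng/kg/min for 5 h; baseline blood at 60 min, then oral dosing, sampling at 30-240 min.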

The target of experiment [2] is T1, Angiotensin-converting enzyme (Rattus norvegicus) (UniProt P47820).
T1 sequence (whole entry): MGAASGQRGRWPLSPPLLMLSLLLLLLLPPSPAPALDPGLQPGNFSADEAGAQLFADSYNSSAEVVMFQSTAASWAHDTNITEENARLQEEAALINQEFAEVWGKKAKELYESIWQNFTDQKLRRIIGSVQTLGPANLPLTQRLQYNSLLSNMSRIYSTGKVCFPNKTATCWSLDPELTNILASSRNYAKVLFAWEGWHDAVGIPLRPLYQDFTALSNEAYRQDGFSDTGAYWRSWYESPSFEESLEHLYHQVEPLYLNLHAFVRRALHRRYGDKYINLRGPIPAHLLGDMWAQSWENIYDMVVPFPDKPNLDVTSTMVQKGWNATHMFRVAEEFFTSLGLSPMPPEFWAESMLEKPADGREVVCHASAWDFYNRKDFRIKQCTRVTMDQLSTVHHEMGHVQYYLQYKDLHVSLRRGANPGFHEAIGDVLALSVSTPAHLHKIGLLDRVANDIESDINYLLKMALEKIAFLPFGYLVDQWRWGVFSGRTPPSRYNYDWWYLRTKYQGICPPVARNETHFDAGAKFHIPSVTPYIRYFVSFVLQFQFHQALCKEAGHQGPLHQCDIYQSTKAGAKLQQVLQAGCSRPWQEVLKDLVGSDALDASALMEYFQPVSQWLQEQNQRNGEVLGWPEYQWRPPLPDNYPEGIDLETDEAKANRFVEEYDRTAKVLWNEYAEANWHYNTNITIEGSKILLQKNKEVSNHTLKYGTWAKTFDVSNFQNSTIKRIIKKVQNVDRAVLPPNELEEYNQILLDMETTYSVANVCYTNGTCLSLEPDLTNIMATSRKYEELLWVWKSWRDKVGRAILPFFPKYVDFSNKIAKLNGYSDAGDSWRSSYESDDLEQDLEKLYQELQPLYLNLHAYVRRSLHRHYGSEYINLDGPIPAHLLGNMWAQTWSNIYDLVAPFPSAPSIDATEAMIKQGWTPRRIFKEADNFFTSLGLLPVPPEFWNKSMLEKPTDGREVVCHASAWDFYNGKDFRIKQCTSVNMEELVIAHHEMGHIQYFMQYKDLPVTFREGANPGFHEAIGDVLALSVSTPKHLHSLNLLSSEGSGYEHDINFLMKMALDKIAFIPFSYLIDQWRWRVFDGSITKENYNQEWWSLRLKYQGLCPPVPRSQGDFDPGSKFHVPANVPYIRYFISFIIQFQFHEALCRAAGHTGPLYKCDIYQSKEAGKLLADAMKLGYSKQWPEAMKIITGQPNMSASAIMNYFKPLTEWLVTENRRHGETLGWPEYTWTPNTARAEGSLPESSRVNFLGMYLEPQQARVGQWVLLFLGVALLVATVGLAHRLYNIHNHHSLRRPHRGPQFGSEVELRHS
Nature of the experiment: Compound was tested for plasma inhibition of Angiotensin I converting enzyme activity in the conscious rat. Expressed as Inhibition of AI pressor response at 6 hr at a dose of 14.3 mg/kg po. Set-up: dose 14.3 mg/kg. In kind it is organism-based. In outline: (§2)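 Male conscious normotensive Sprague-Dawley rats (275-390 g), prepared under methohexital sodium (75 mg/kg ip) with femoral arterial and venous catheters. The next day, pressor responses to three angiotensin-I challenges (300 ng/kg iv) were recorded. Compound was then given orally and angiotensin-I challenges were repeated at set times. Percent inhibition is relative to the mean of the three baseline responses.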

Experiment [3] concerns Rattus norvegicus. Nature of the experiment: Plasma ANF Concentration in the Conscious Rat at a dose of 14.3(po)mg/kg at 0.5 h. In kind it is functional. In outline: as §1
The target of experiment [4] is T1, Angiotensin-converting enzyme (Rattus norvegicus). The experiment is described as follows: Compound was tested for plasma inhibition of Angiotensin I converting enzyme activity in the conscious rat. Expressed as Inhibition of AI pressor response at 2 hr at a dose of 14.3 mg/kg po. Type of experiment: organism-based. Set-up: dose 14.3 mg/kg. The gist of the method: (§3)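 Male conscious normotensive Sprague-Dawley rats (275-390 g), given femoral arterial and venous catheters under methohexital sodium (75 mg/kg ip) anesthesia. Next day, pressor responses to three angiotensin-I challenges (300 ng/kg iv) recorded by direct arterial pressure. Compound then dosed orally, and AI challenge repeated at set times. Each post-dose response compared with the mean of the three baseline responses, giving % inhibition.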

The target is the same in experiment [5]. Nature of the experiment: Compound was tested for plasma inhibition of Angiotensin I converting enzyme activity in the conscious rat. Expressed as Inhibition of AI pressor response at 1 hr at a dose of 14.3 mg/kg po. In kind it is organism-based. Also noted: dose 14.3 mg/kg. In outline: as §3
Experiment [6] relates to Rattus norvegicus. The experiment is described as follows: Plasma ANF Concentration in the Conscious Rat at a dose of 14.3(po)mg/kg at 1 h. Type of experiment: functional. In outline:
as §1

Experiment [7] relates to Rattus norvegicus. The experiment is described as follows: Plasma ANF Concentration in the Conscious Rat at a dose of 14.3(po)mg/kg at 4 h. In kind it is functional. In outline: as §1
The target in experiment [8] is T1, Angiotensin-converting enzyme (Rattus norvegicus). Nature of the experiment: Compound was tested for plasma inhibition of Angiotensin I converting enzyme activity in the conscious rat. Expressed as Inhibition of AI pressor response at 4 hr at a dose of 14.3 mg/kg po. In kind it is organism-based. Also noted: dose 14.3 mg/kg. In outline:
as §2

Experiment [9] has the same target. Nature of the experiment: Compound was tested for plasma inhibition of Angiotensin I converting enzyme activity in the conscious rat. Expressed as Inhibition of AI pressor response at 2 hr at a dose of 12.5 mg/kg po. Type of experiment: organism-based. Also noted: dose 12.5 mg/kg. The gist of the method: as §3
The target is the same in experiment [10]. Nature of the experiment: Compound was tested for plasma inhibition of Angiotensin I converting enzyme activity in the conscious rat. Expressed as Inhibition of AI pressor response at 6 hr at a dose of 12.5 mg/kg po. In kind it is organism-based. Set-up: dose 12.5 mg/kg. The gist of the method: as §2
For experiment [11] the target is unchanged. Nature of the experiment: Compound was tested for plasma inhibition of Angiotensin I converting enzyme activity in the conscious rat. Expressed as Inhibition of AI pressor response at 1 hr at a dose of 12.5 mg/kg po. Type of experiment: organism-based. Set-up: dose 12.5 mg/kg. The gist of the method:
as §3

For experiment [12] the target is unchanged. Nature of the experiment: Compound was tested for plasma inhibition of Angiotensin I converting enzyme activity in the conscious rat. Expressed as Inhibition of AI pressor response at 4 hr at a dose of 12.5 mg/kg po. Type of experiment: organism-based. Set-up: dose 12.5 mg/kg. The gist of the method:
as §3

For experiment [13] the target is unchanged. Nature of the experiment: Compound was tested for plasma inhibition of Angiotensin I converting enzyme activity in the conscious rat. Expressed as Inhibition of AI pressor response at 4 hr at a dose of 13.4 mg/kg po. Type of experiment: organism-based. Also noted: dose 13.4 mg/kg. In outline:
as §2

Experiment [14] shares this target. Nature of the experiment: Compound was tested for plasma inhibition of Angiotensin I converting enzyme activity in the conscious rat. Expressed as Inhibition of AI pressor response at 2 hr at a dose of 13.4 mg/kg po. Type of experiment: organism-based. Set-up: dose 13.4 mg/kg. In outline: as §3
For experiment [15] the target is unchanged. The experiment is described as follows: Compound was tested for plasma inhibition of Angiotensin I converting enzyme activity in the conscious rat. Expressed as Inhibition of AI pressor response at 1 hr at a dose of 13.4 mg/kg po. Type of experiment: organism-based. Also noted: dose 13.4 mg/kg. In outline:
as §3

For experiment [16] the target is unchanged. The experiment is described as follows: Compound was tested for plasma inhibition of Angiotensin I converting enzyme activity in the conscious rat. Expressed as Inhibition of AI pressor response at 6 hr at a dose of 13.4 mg/kg po. Also noted: dose 13.4 mg/kg. In kind it is organism-based. In outline:
as §2

The target is the same in experiment [17]. Nature of the experiment: Compound was tested for plasma inhibition of Angiotensin I converting enzyme activity in the conscious rat. Expressed as Inhibition of AI pressor response at 1 hr at a dose of 12.3 mg/kg po. In kind it is organism-based. Also noted: dose 12.3 mg/kg. The gist of the method: as §3
Experiment [18] shares this target. Nature of the experiment: Compound was tested for plasma inhibition of Angiotensin I converting enzyme activity in the conscious rat. Expressed as Inhibition of AI pressor response at 4 hr at a dose of 12.3 mg/kg po. Type of experiment: organism-based. Set-up: dose 12.3 mg/kg. The gist of the method: as §3
Experiment [19] shares this target. Nature of the experiment: Compound was tested for plasma inhibition of Angiotensin I converting enzyme activity in the conscious rat. Expressed as Inhibition of AI pressor response at 2 hr at a dose of 12.3 mg/kg po. In kind it is organism-based. Set-up: dose 12.3 mg/kg. In outline: as §3
Experiment [20] shares this target. Nature of the experiment: Compound was tested for plasma inhibition of Angiotensin I converting enzyme activity in the conscious rat. Expressed as Inhibition of AI pressor response at 6 hr at a dose of 12.3 mg/kg po. Type of experiment: organism-based. Also noted: dose 12.3 mg/kg. The gist of the method: as §2

As to `CCOC(=O)[C@H](Cc1ccc(OC(=O)c2cccnc2)cc1)NC(=O)C1(NC(=O)[C@H](SC(C)=O)C(C)C)CCCC1`, the Control in the experiment on Rattus norvegicus [1] stood at 246%; with Rattus norvegicus [3], 246%; in the experiment with Rattus norvegicus [6] it was 234%; with Rattus norvegicus [7] it was 277%. For the same molecule, the inhibition stood at 60% in experiment [2], 75% in experiment [4], 78% in experiment [5] and 67% in experiment [8].

For `CCOC(=O)[C@H](Cc1ccc(O)cc1)NC(=O)C1(NC(=O)[C@H](SC(=O)COC)C(C)C)CCCC1`, the inhibition in experiment [9] was determined as 77%; in [10], 34%; in [11] it was 81%; in experiment [12], 70%.

As to `CCOC(=O)[C@H](Cc1ccc(OC(=O)C(C)C)cc1)NC(=O)C1(NC(=O)[C@H](SC(C)=O)C(C)C)CCCC1`, the inhibition in experiment [13] turned out to be 63%; in experiment [14] it was 75%; in experiment [15], 73%; in experiment [16] it was 46%.

Take `CCCOc1ccc(C[C@H](NC(=O)C2(NC(=O)[C@H](SC(C)=O)C(C)C)CCCC2)C(=O)OCC)cc1`: the inhibition in experiment [17] was determined as 90%; in experiment [18], 72%; in [19] it was 80%; in experiment [20], 68%.

The term inhibition denotes the change of the read-out against control, counted positive when it falls. Higher therefore signals a response far below the control.
